# High-throughput results (PubChem)
# Many of the other results were omitted from the sample, so hits are more common in it than they were.
# IDH1 mut inh: inhibitors of IDH1 R132H reductase, primary screen, biochemical, plate reader, single point; AID 624101, 2012; diaphorase/resazurin fluorescence, 60 min; inhibition, % at 10 µM; hit rate 0.18% among 70,000; Isocitrate dehydrogenase [NADP] cytoplasmic (Homo sapiens), O75874; in the data active = inhibition above about 34%;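 note: 0% = DMSO and 100% = no enzyme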
# Pf Dd2 inh: P. falciparum Dd2 growth inhibitors, primary screen, SYBR Green fluorescence, single dose replicates. 72 h; active compounds read low. activity change, % at 10 µM. hit rate 2.3% among 94,000; in the data active = activity change below about -80%
# KDM4C inh: inhibitors of GASC-1 (KDM4C) histone demethylase, primary screen, biochemical, single concentration HTS; Lysine-specific demethylase 4C (Homo sapiens), Q9H3R0; GST-KDM4C 2-372, H3K9me3 peptide, LANCE TR-FRET; inhibition, % at 12.5 µM; hit rate 0.15% among 96,000;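 active = mean replicate inhibition above about 25%, with at least 55% of replicates also reaching it, limit read from the data, passing the limit was not always enough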
# Target sequence (Q9H3R0 2-372 limits assumed): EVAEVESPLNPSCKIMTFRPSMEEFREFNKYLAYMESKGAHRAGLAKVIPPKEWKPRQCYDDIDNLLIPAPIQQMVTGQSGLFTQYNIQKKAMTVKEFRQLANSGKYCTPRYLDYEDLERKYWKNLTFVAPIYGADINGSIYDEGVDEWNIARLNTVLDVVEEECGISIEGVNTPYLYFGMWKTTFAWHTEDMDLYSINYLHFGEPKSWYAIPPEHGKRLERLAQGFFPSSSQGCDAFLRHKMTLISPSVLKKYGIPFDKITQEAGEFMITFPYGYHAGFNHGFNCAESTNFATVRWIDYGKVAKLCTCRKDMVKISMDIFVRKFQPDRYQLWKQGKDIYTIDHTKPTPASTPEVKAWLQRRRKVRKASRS
#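 Compound: one test concentration per compound; Material: GST-GASC-1 enzyme fragment 2-372; Amount: GASC-1 enzyme at 10 nM final in reaction; Also added: H3K9me3 peptide substrate, Fe(II), 2-oxoglutarate; Technique: LANCE TR-FRET; Times: 30 min demethylation and 1 h detection at room temperature.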
# Starred values were filed as active, the others as inactive; · = no result given.
SMILES,IDH1 mut inh,Pf Dd2 inh,KDM4C inh
c1cncc(CN2C[C@@H]3N[C@H](C2)C3c2ccc(-c3cccnc3)cc2)c1 (stereo not given in full),·,-69,0
C[C@H]1CN([C@@H](C)CO)S(=O)(=O)c2ccc(-c3ccccc3)cc2O[C@H]1CN(C)C(=O)Nc1ccccc1F,0,-81*,-1
Cc1ccc(S(=O)(=O)N(C)C[C@@H]2Oc3ccc(NC(=O)Nc4ccccc4)cc3C(=O)N([C@H](C)CO)C[C@H]2C)cc1,·,-4,-1
CN(C)CCCNC(=O)C[C@@H]1CC[C@@H](NC(=O)c2ccccc2F)[C@H](CO)O1,0,13,-1
CCCNC(=O)C[C@@H]1CC[C@@H]2[C@H](COC[C@@H](O)CN2Cc2ccc(Cl)c(Cl)c2)O1,·,4,2
CO[C@@H]1CN(C)C(=O)c2cc(NC(=O)Nc3ccc(C(F)(F)F)cc3)ccc2OC[C@H](C)NC[C@H]1C,0,-89*,-1
Cc1noc(C)c1S(=O)(=O)Nc1ccc2c(c1)C(=O)N([C@H](C)CO)C[C@H](C)[C@@H](CN(C)C(=O)Nc1ccccc1)OCCCC[C@H](C)O2,0,3,-1
CCCNC(=O)Nc1ccc2c(c1)C(=O)N(C)C[C@H](OC)[C@@H](C)CN(C(=O)C1CCC1)[C@H](C)CO2,0,·,3
COc1ccc(CN2C[C@H](O)COC[C@H]3O[C@@H](CC(=O)NCc4ccncn4)CC[C@@H]32)cc1,·,-2,0
O=C(C1CCC1)N1CC[C@H]2[C@H](CO)Nc3ccc(C4=CCCCC4)cc3[C@H]21,·,-36,0
C[C@@H]1CN([C@H](C)CO)C(=O)c2cc(C3=CCCC3)cnc2O[C@@H]1CN(C)C(=O)C1CCCCC1,0,-6,10
CC=Cc1ccc2n(c1=O)C[C@H]1[C@H](CO)[C@@H](C(=O)N[C@@H](C)c3ccccc3)N(C(=O)c3cnccn3)[C@@H]21 (mixture of isomers),·,·,-1
COc1ccc(NC(=O)Nc2ccc3c(c2)C(=O)N([C@@H](C)CO)C[C@@H](C)[C@H](CN(C)S(=O)(=O)c2ccc(OC)cc2)OCCCC[C@H](C)O3)cc1,·,-75,0
COC(=O)CCCCCCC(=O)N/N=C/c1ccc(Br)cc1,0,·,·
O=C(Nc1ccc(F)cc1)N[C@@H]1CC[C@@H](CCn2cc(C3(O)CCCC3)nn2)O[C@@H]1CO,0,-52,0
C[C@H]1CN([C@@H](C)CO)C(=O)c2cccc(NC(=O)Nc3ccc4c(c3)OCO4)c2O[C@@H]1CN(C)Cc1ccc(C(=O)Nc2ccccc2N)cc1,2,-85*,2
C[C@@H]1CN([C@@H](C)CO)C(=O)c2cc(NC(=O)c3ccncc3)ccc2O[C@@H](C)CCCCO[C@H]1CN(C)Cc1ccc(C(F)(F)F)cc1,1,-81*,2
COc1cccc(-c2ccc3c(c2)[C@H]2[C@H](CCN2C(=O)Cc2ccncc2)[C@H](CO)N3)c1,·,-76,-2
C[C@@H]1CCCCO[C@H](CN(C)Cc2ccc(C(F)(F)F)cc2)[C@@H](C)CN([C@H](C)CO)C(=O)c2cc(NC(=O)CCC(F)(F)F)ccc2O1,·,-38,1
C[C@@H]1CN([C@@H](C)CO)C(=O)c2cccc(NC(=O)c3nc4ccccc4s3)c2O[C@@H]1CN(C)Cc1ccc(C(=O)O)cc1,·,-23,-1
OC[C@@H]1[C@H](c2ccc(C3=CCCC3)cc2)[C@@H](CNC2CCCC2)N1CC1CC1,·,-91*,0
CN(C)CC#Cc1ccc([C@@H]2[C@H](CO)N3CCCCN(S(=O)(=O)c4ccccc4)C[C@@H]23)cc1,·,9,5
C[C@@H]1CN([C@@H](C)CO)C(=O)c2cccc(NC(=O)CCCCCC(=O)Nc3ccccc3N)c2O[C@@H]1CN(C)Cc1ccc2c(c1)OCO2,6,-89*,0
C[C@@H]1CN([C@H](C)CO)C(=O)c2cc(NS(=O)(=O)c3ccc(Cl)cc3)ccc2O[C@@H]1CN(C)S(=O)(=O)c1cccs1,3,3,-1
C[C@H](CO)N1C[C@H](C)[C@@H](CN(C)C(=O)C2CCCCC2)OCCCC[C@H](C)Oc2ccc(NC(=O)CCC(F)(F)F)cc2C1=O,·,4,-1
SMILES,IDH1 mut inh,Pf Dd2 inh,KDM4C inh
C[C@H]1CN([C@@H](C)CO)S(=O)(=O)c2ccc(C#Cc3ccc(F)cc3)cc2O[C@H]1CN(C)S(=O)(=O)c1ccc(F)cc1,0,-22,1
COc1ccc(S(=O)(=O)Nc2ccc3c(c2)C(=O)N([C@@H](C)CO)C[C@H](C)[C@H](CN(C)Cc2ccc(Cl)c(Cl)c2)OCCCC[C@@H](C)O3)cc1,·,-61,0
C[C@@H]1CN([C@@H](C)CO)C(=O)c2cccc(NC(=O)CCCCCC(=O)Nc3ccccc3N)c2O[C@H]1CN(C)Cc1ccc(Cl)c(Cl)c1,·,-87*,0
Cc1ccc(S(=O)(=O)N(C)C[C@@H]2Oc3ccc(NC(=O)NC(C)C)cc3CC(=O)N([C@@H](C)CO)C[C@H]2C)cc1,-1,-38,-1
C[C@H]1CCCCO[C@@H](CN(C)CC2CCCCC2)[C@@H](C)CN([C@@H](C)CO)C(=O)c2cc(NC(=O)Nc3ccc(C(F)(F)F)cc3)ccc2O1,2,-82*,·
C[C@H]1CN([C@@H](C)CO)C(=O)c2cccc(NC(=O)c3ccc(-c4nccs4)cc3)c2O[C@H]1CN(C)C(=O)Nc1cccc2ccccc12,0,12,-1
O=C(C1CCCC1)N1CC[C@@H]2[C@H]1c1cc(C3=CCCCC3)ccc1N[C@@H]2CO,·,-92*,2
COc1ccc(-c2ccc3n(c2=O)C[C@H]2[C@H](CO)[C@@H](C(=O)NCCN4CCCC4)N(C)[C@@H]32)cc1,·,36,-3
COc1ccc(S(=O)(=O)Nc2ccc3c(c2)C(=O)N([C@H](C)CO)C[C@@H](C)[C@H](CN(C)C(=O)NC2CCCCC2)OCCCC[C@H](C)O3)cc1,9,-48,0
Cc1noc(C)c1S(=O)(=O)N(C)C[C@H]1OCCCC[C@H](C)Oc2ccc(NC(=O)Nc3cccc4ccccc34)cc2C(=O)N([C@H](C)CO)C[C@H]1C,1,-92*,-1
C[C@@H]1CN([C@@H](C)CO)C(=O)c2cccc(NC(=O)c3nc4ccccc4s3)c2O[C@H]1CN(C)Cc1ccc(C(=O)Nc2ccccc2N)cc1,·,-91*,0
COc1ccc(CN(C)C[C@@H]2Oc3ccc(NC(=O)C4CCCCC4)cc3CC(=O)N([C@@H](C)CO)C[C@H]2C)cc1,106*,-66,85*
C[C@H]1CN([C@@H](C)CO)C(=O)Cc2cc(NS(=O)(=O)c3ccccc3)ccc2O[C@H]1CN(C)C(=O)Nc1ccccc1,0,9,1
COc1ccc(S(=O)(=O)Nc2ccc3c(c2)C(=O)N([C@H](C)CO)C[C@H](C)[C@H](CN(C)S(=O)(=O)c2ccc(Cl)cc2)OCCCC[C@@H](C)O3)cc1,·,-38,4
